In data set [1] the target is T1, Poly(ADP-ribose) glycohydrolase (Homo sapiens, UniProt Q86W56). The data set can be described thus: Inhibition of human full length PARG using Bt-NAD ribosylated PARP1 substrate after 10 mins by TR-FRET assay.
A short description of data set [2]: Clearance in human liver microsomes.
For data set [3], the target named is T1, Poly(ADP-ribose) glycohydrolase. The experiment in a line: Inhibition of PARG in human HeLa cells assessed as induction of MMS-induced PAR chains preincubated for 1 hr followed by MMS addition and measured after 1 hr by Alexofluor 488-conjugated secondary antibody and Hoechst 33342 staining based assay. Type of data set: cell-based. The method in brief: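 Acute (1 h) cell-based proof-of-mechanism assay measuring persistence of PAR chains, i.e. blockade of PARG-mediated PAR degradation, across a dose range. EC50 values are means of at least 4 independent measurements, with standard deviations.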

T1 sequence (Q86W56 whole entry): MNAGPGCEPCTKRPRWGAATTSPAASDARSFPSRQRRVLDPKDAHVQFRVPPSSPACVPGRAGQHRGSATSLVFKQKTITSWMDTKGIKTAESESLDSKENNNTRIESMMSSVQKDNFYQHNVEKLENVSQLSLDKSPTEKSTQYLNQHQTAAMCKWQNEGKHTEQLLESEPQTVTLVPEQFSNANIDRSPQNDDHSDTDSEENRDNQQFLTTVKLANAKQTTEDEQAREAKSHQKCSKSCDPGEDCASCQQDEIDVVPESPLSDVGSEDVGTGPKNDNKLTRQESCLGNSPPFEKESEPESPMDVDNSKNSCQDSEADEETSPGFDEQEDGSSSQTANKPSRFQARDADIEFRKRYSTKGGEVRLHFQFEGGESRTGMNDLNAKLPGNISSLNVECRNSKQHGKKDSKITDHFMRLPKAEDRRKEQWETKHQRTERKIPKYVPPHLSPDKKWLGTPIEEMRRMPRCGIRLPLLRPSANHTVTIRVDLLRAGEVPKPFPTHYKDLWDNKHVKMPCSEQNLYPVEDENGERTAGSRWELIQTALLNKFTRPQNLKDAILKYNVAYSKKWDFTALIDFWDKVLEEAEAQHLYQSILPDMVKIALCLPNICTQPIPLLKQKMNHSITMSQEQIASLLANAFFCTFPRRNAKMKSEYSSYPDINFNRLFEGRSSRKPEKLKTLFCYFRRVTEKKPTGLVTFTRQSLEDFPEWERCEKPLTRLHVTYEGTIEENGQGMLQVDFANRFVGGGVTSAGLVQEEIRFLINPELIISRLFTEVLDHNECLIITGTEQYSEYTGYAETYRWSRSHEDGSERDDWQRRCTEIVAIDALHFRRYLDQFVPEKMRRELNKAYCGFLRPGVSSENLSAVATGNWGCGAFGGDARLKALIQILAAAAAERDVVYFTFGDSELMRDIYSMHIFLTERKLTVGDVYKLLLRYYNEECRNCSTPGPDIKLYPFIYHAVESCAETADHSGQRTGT

Regarding `CCn1c(=O)n(Cc2cc(C)no2)c(=O)c2cc(S(=O)(=O)NC3(C)CC3)ccc21`, the EC50 in data set [1] amounted to 0.33 µM; in data set [3], 0.12 µM. The compound also had an intrinsic clearance (microsomal CLint) in data set [2] of 26 µL/min/mg.

On to `Cn1c(=O)c2cc(S(=O)(=O)NC3(C)CC3)ccc2n(Cc2ccccc2)c1=O`, for which the concentration for a half-maximal effect (EC50) in data set [1] came out at 1.3 µM; in data set [3], 2.3 µM. For the compound `Cn1cc(Cn2c(=O)c3cc(S(=O)(=O)NC4(C)CC4)ccc3n(CC3CC3)c2=O)cn1`, the figures for the EC50 in data set [1] and in data set [3] were 0.029 µM and 0.056 µM, respectively. This compound also returned a microsomal CLint in data set [2] of 81 µL/min/mg.

Turning to `N#CC1(NS(=O)(=O)c2ccc3c(c2)C(=O)c2ccccc2C3=O)CC1`, the EC50 is 3.3 µM in data set [1] and 19 µM in data set [3]. The matching figures for `Cn1c(=O)c2cc(S(=O)(=O)NC3(C#N)CC3)ccc2n(C)c1=O`: 5 µM and 14 µM. As to `C#CCn1c(=O)n(Cc2cnc(C)s2)c(=O)c2cc(S(=O)(=O)NC3(C)CC3)ccc21`, the figures for the EC50 in data set [1] and in data set [3] were 0.045 µM and 0.082 µM, respectively. The intrinsic clearance (microsomal CLint) in data set [2] was 100 µL/min/mg.

Regarding `CC1(NS(=O)(=O)c2ccc3c(c2)C(=O)c2ccccc2C3=O)CC1`, the 50% effective concentration (EC50) came to 6 µM in data set [1] and 6.6 µM in data set [3].

Consider `Cc1ncc(Cn2c(=O)c3cc(S(=O)(=O)NC4(C)CC4)ccc3n(Cc3sc(C)nc3C)c2=O)s1`, for which the 50% effective concentration (EC50) is 0.0048 µM in data set [1] and 0.0092 µM in data set [3]. This compound also displayed a microsomal CLint in data set [2] of 140 µL/min/mg. Turning to `CCn1c(=O)n(Cc2cnn(C)c2)c(=O)c2cc(S(=O)(=O)NC3(C)CC3)ccc21`, in data set [2], the microsomal CLint was determined as 35 µL/min/mg.

Turning to `CN(C)CCn1c(=O)n(C)c(=O)c2cc(S(=O)(=O)NC3(C)CC3)ccc21`, the figures for the half-maximal effective concentration (EC50) in data set [1] and in data set [3] were 2 µM and 6.4 µM, respectively.

On to `Cn1c(=O)c2cc(S(=O)(=O)NC3(C)CC3)ccc2n(CC2CCCCC2)c1=O`, for which the values for the concentration for a half-maximal effect (EC50) in data set [1] and in data set [3] were 0.56 µM and 2.7 µM, respectively. Compound `Cc1nc(-c2ccccc2)c(Cn2c(=O)c3cc(S(=O)(=O)NC4(C)CC4)ccc3n(C)c2=O)s1` had an EC50 in data set [1] of 12 µM. The same measure, in the same setting: to `Cn1nccc1Cn1c(=O)c2cc(S(=O)(=O)NC3(C)CC3)ccc2n(C)c1=O` belongs 4.1 µM; to `Cn1c(=O)c2cc(S(=O)(=O)NC3(C)CC3)ccc2n(Cc2ccncc2)c1=O`, 2.4 µM; to `NC(=O)CNS(=O)(=O)c1ccc2c(c1)C(=O)c1ccccc1C2=O`, greater than 150 µM.

In data set [1], `C#CCn1c(=O)c2cc(S(=O)(=O)NC3(C)CC3)ccc2n(C)c1=O` displayed an EC50 of 3 µM. In data set [1], `Cc1nc(C)c(Cn2c(=O)n(C)c(=O)c3cc(S(=O)(=O)NC4(C)CC4)ccc32)s1` registered an EC50 of 0.18 µM. In the case of `O=C1c2ccccc2C(=O)c2cc(S(=O)(=O)NC3CC3)ccc21`, the 50% effective concentration (EC50) in data set [1] was determined as 13 µM; in data set [3], 22 µM. The corresponding values for `Cn1c(=O)c2cc(S(=O)(=O)NC3(C)CC3)ccc2n(CC#N)c1=O` are 2.8 µM and 8.9 µM. In data set [1], `CCNS(=O)(=O)c1ccc2c(c1)c(=O)n(CC)c(=O)n2CC` showed an EC50 of 140 µM. On the same count and under the same terms, to `Cn1c(=O)n(Cc2ccncc2)c(=O)c2cc(S(=O)(=O)NC3(C)CC3)ccc21` belongs 8 µM. Take `CCn1c(=O)c2cc(S(=O)(=O)NC3(C#N)CC3)ccc2n(CC)c1=O`: the EC50 in data set [1] was 1.8 µM; in data set [3], 5.6 µM. Turning to `Cn1c(=O)n(CC#N)c(=O)c2cc(S(=O)(=O)NC3(C)CC3)ccc21`, a half-maximal response in data set [1] (EC50) required 1.1 µM.

Regarding `Cn1c(=O)n(Cc2cnn(CC#N)c2)c(=O)c2cc(S(=O)(=O)NC3(C)CC3)ccc21`, in data set [1], it took 0.37 µM to reach a half-maximal effect (EC50). On the same count and under the same terms, to `Cn1nnnc1Cn1c(=O)c2cc(S(=O)(=O)NC3(C)CC3)ccc2n(C)c1=O` belongs 3 µM. Still for that read-out and setting: to `COCCNS(=O)(=O)c1ccc2c(c1)C(=O)c1ccccc1C2=O` belongs greater than 150 µM; to `CCn1cc(Cn2c(=O)c3cc(S(=O)(=O)NC4(C)CC4)ccc3n(C)c2=O)cn1`, 0.45 µM; to `O=c1[nH]c2ccc(S(=O)(=O)NC3CC3)cc2c2ccccc12`, 50 µM.

In data set [1], `O=C1c2ccccc2C(=O)c2cc(S(=O)(=O)NCC3CC3)ccc21` returned an EC50 of 24 µM. The same measure, in the same setting: next, `Cn1c(=O)n(CC(=O)c2ccccc2)c(=O)c2cc(S(=O)(=O)NC3(C)CC3)ccc21`: 1.6 µM. Still for that read-out and setting: next, `Cn1c(=O)n(Cc2ccns2)c(=O)c2cc(S(=O)(=O)NC3(C)CC3)ccc21`: 2.3 µM. As to `CCn1c(=O)c2cc(S(=O)(=O)NC3(C)CC3)ccc2n(CC)c1=O`, the EC50 in data set [1] turned out to be 1.5 µM; in data set [3] it was 1.1 µM.

In data set [1], `Cn1c(=O)n(Cc2ccccc2)c(=O)c2cc(S(=O)(=O)NC3(C)CC3)ccc21` returned a half-maximal effective concentration (EC50) of 26 µM. On the same count and under the same terms, next, `Cc1noc(Cn2c(=O)c3cc(S(=O)(=O)NC4(C)CC4)ccc3n(C)c2=O)n1`: 5 µM. In the case of `Cn1c(=O)[nH]c2ccc(S(=O)(=O)NC3(C)CC3)cc2c1=O`, the values for the EC50 in data set [1] and in data set [3] were 4 µM and 8.1 µM, respectively. With `Cn1c(=O)c2cc(S(=O)(=O)NC3(C)CC3)ccc2n(Cc2ccccn2)c1=O`, the EC50 in data set [1] came out at 5.8 µM. The same measure, in the same setting: next, `Cn1c(=O)n(Cc2cnc[nH]2)c(=O)c2cc(S(=O)(=O)NC3(C)CC3)ccc21`: 4 µM. For the compound `Cc1cc(Cn2c(=O)c3cc(S(=O)(=O)NC4(C)CC4)ccc3n(C)c2=O)[nH]n1`, the 50% effective concentration (EC50) in data set [1] was determined as 3.2 µM.

In data set [1], `CNS(=O)(=O)c1ccc2c(c1)C(=O)c1ccccc1C2=O` had an EC50 greater than 30 µM. For `COCCn1c(=O)n(C)c(=O)c2cc(S(=O)(=O)NC3(C)CC3)ccc21`, the EC50 stood at 1.1 µM in data set [1] and 6.1 µM in data set [3]. `Cc1noc(C)c1Cn1c(=O)c2cc(S(=O)(=O)NC3(C)CC3)ccc2n(C)c1=O`: the EC50 in data set [1] was 0.62 µM. The same measure, in the same setting: to `Cn1c(=O)n(Cc2nccs2)c(=O)c2cc(S(=O)(=O)NC3(C)CC3)ccc21` belongs 13 µM; to `Cn1c(=O)n(-c2ccccc2)c(=O)c2cc(S(=O)(=O)NC3(C)CC3)ccc21`, 23 µM. In the case of `CCC(C)(C)NS(=O)(=O)c1ccc2c(c1)C(=O)c1ccccc1C2=O`, the EC50 in data set [1] turned out to be 49 µM.

`Cn1c(=O)n(Cc2ccccn2)c(=O)c2cc(S(=O)(=O)NC3(C)CC3)ccc21` gave an EC50 in data set [1] of 16 µM. Same read-out and setting: to `NC(=O)CCNS(=O)(=O)c1ccc2c(c1)C(=O)c1ccccc1C2=O` belongs greater than 150 µM.

Turning to `Cc1cc(Cn2c(=O)c3cc(S(=O)(=O)NC4(C)CC4)ccc3n(C)c2=O)no1`, in data set [1], a half-maximal effect (EC50) was put at 5.2 µM.

In the case of `Cn1c(=O)c2cc(S(=O)(=O)NC3(C)CC3)ccc2n(Cc2cccnc2)c1=O`, the EC50 in data set [1] stood at 1.3 µM. `Cc1oncc1Cn1c(=O)c2cc(S(=O)(=O)NC3(C)CC3)ccc2n(C)c1=O` registered a concentration giving a half-maximal response (EC50) in data set [1] of 0.77 µM. The same measure, in the same setting: next, `COc1ccc(Cn2c(=O)n(C)c(=O)c3cc(S(=O)(=O)NC4(C)CC4)ccc32)cc1`: 0.45 µM; `Cn1c(=O)c2cc(S(=O)(=O)NC3(C)CC3)ccc2n(Cc2ccc(F)cc2)c1=O`: 0.53 µM.

For the compound `CCn1c(=O)n(C)c(=O)c2cc(S(=O)(=O)NC3(C)CC3)ccc21`, the figures for the concentration for a half-maximal effect (EC50) in data set [1] and in data set [3] were 1.3 µM and 3.6 µM, respectively.

The compound `CCn1c(=O)c2cc(S(=O)(=O)NC3(C)CC3)ccc2n(C)c1=O` yielded an EC50 in data set [1] of 4 µM. `Cc1nnsc1Cn1c(=O)c2cc(S(=O)(=O)NC3(C)CC3)ccc2n(C)c1=O`: in data set [1], a half-maximal response (EC50) required 0.88 µM.

In data set [1], `Cn1c(=O)n(Cc2ccoc2)c(=O)c2cc(S(=O)(=O)NC3(C)CC3)ccc21` returned an EC50 of 6 µM.

Take `C#CCn1c(=O)n(C)c(=O)c2cc(S(=O)(=O)NC3(C)CC3)ccc21`: the EC50 was found to be 0.71 µM in data set [1] and 0.25 µM in data set [3]. In turn, `Cn1c(=O)n(Cc2cncs2)c(=O)c2cc(S(=O)(=O)NC3(C)CC3)ccc21` yielded a half-maximal effective concentration (EC50) in data set [1] of 1.2 µM.
